Measured values reported in the M2OR odorant receptor database.
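Note: active if original authors judged signal statistically different from baseline.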

What follows are compounds tested against T1, OR1G1 (Homo sapiens) (UniProt P47890). Conditions: stereoisomer not certain.
T1 sequence (whole entry): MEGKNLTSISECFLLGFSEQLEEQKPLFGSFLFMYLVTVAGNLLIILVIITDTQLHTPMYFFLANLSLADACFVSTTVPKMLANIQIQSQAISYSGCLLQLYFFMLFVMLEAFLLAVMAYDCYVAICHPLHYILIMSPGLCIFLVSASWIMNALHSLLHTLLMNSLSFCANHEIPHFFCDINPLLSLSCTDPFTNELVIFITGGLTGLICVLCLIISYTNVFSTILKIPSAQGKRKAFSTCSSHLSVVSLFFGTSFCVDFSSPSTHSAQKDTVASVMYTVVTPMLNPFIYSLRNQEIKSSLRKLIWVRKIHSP
Procedure, shortened: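 Whether a receptor–molecule pair is responsive (active) rests on the original authors' judgment that its measured signal was statistically different from baseline. Pairs without that judgment are non-responsive (inactive). Sources used varied assay methods, commonly transient luciferase assays in mammalian cell lines.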
For `CCCCCCCC(C)O` (stereo not given), the “odorant receptor agonist call” value was “active”. For `CCCC(=O)SC`, the “odorant receptor agonist call” value was “active”. For `CCCCCCCCCCO`, the “odorant receptor agonist call” value was “active”. `CCCCCCCCC(=O)O` was tested, and the “odorant receptor agonist call” value was “active”. In the case of `CSC`, the “odorant receptor agonist call” value is reported as “inactive”. In the case of `CCCCCCC(=O)CC`, the “odorant receptor agonist call” value is reported as “active”. `CCCCCC(O)CC` (stereo not given) was tested, and the “odorant receptor agonist call” value was “active”. For `CCCCCCCCO`, the “odorant receptor agonist call” value was “active”. `CCCCCCC(=O)OCC` was tested, and the “odorant receptor agonist call” value was “inactive”. `CCCCCCCCC(=O)OCC` was tested, and the “odorant receptor agonist call” value was “active”. In the case of `CCCCCCCC(=O)[O-].[H+]`, the “odorant receptor agonist call” value is reported as “inactive”. For `CCCCCC(=O)CC`, the “odorant receptor agonist call” value was “inactive”. `CCCCCC=O` was tested, and the “odorant receptor agonist call” value was “active”. `CCCCCCCC(=O)OC` was tested, and the “odorant receptor agonist call” value was “active”. With `CCCCC(CC)CO` (stereo not given) the “odorant receptor agonist call” value was “active”. In the case of `Cc1occc(=O)c1O`, the “odorant receptor agonist call” value is reported as “active”. In the case of `c1cscn1`, the “odorant receptor agonist call” value is reported as “active”. With `CC(C)=CCCC(C)=CC#N` the “odorant receptor agonist call” value was “inactive”. `CCCCCCCCCO` was tested, and the “odorant receptor agonist call” value was “active”. With `CCC(=O)O` the “odorant receptor agonist call” value was “inactive”. `CC(=O)C(C)O` (stereo not given) was tested, and the “odorant receptor agonist call” value was “active”. `CCCCCCCC(C)=O` was tested, and the “odorant receptor agonist call” value was “active”. For `CCCCCCCCCC(=O)[O-].[H+]`, the “odorant receptor agonist call” value was “active”. For `CCCCCCCCCCC(C)=O`, the “odorant receptor agonist call” value was “inactive”. For `CCCCCCC1CCC(=O)O1` (stereo not given), the “odorant receptor agonist call” value was “active”. For `CC=Cc1ccc(OC)cc1`, the “odorant receptor agonist call” value was “active”. `CCCCCCCCCC(=O)OC` was tested, and the “odorant receptor agonist call” value was “active”. With `CCOC(=O)C(C)C` the “odorant receptor agonist call” value was “inactive”. For `COc1ccccc1`, the “odorant receptor agonist call” value was “inactive”. For `CCCCCCC(=O)[O-].[H+]`, the “odorant receptor agonist call” value was “inactive”. `CC(=O)CCC=C(C)C` was tested, and the “odorant receptor agonist call” value was “inactive”. With `CCCC(=O)OCC` the “odorant receptor agonist call” value was “active”. `CCCCOC(=O)CCC` was tested, and the “odorant receptor agonist call” value was “inactive”. In the case of `Cc1ccc(C(C)C)c(O)c1`, the “odorant receptor agonist call” value is reported as “active”. For `CCCCCCCCCC(=O)OCC`, the “odorant receptor agonist call” value was “active”.
